ChEMBL document CHEMBL1147798, “Novel bis(1H-indol-2-yl)methanones as potent inhibitors of FLT3 and platelet-derived growth factor receptor tyrosine kinase” (J Med Chem, 2006)
Active and inactive are the calls of the source. The rule behind the calls is not given here.

Legend:
[1] = target: Platelet-derived growth factor receptor beta (Homo sapiens, UniProt P09619); assay: Inhibition of human PDGFR beta
[2] = target: Platelet-derived growth factor receptor (Mus musculus, UniProt P05622+P26618); assay: Inhibition of endogenous PDGFR in Swiss3T3 fibroblasts
[3] = target: T1, Receptor-type tyrosine-protein kinase FLT3 (Homo sapiens, UniProt P36888); assay: Inhibition of endogenous FLT3 in EOL1 cells; type: cell-based
T1 sequence (P36888 whole entry): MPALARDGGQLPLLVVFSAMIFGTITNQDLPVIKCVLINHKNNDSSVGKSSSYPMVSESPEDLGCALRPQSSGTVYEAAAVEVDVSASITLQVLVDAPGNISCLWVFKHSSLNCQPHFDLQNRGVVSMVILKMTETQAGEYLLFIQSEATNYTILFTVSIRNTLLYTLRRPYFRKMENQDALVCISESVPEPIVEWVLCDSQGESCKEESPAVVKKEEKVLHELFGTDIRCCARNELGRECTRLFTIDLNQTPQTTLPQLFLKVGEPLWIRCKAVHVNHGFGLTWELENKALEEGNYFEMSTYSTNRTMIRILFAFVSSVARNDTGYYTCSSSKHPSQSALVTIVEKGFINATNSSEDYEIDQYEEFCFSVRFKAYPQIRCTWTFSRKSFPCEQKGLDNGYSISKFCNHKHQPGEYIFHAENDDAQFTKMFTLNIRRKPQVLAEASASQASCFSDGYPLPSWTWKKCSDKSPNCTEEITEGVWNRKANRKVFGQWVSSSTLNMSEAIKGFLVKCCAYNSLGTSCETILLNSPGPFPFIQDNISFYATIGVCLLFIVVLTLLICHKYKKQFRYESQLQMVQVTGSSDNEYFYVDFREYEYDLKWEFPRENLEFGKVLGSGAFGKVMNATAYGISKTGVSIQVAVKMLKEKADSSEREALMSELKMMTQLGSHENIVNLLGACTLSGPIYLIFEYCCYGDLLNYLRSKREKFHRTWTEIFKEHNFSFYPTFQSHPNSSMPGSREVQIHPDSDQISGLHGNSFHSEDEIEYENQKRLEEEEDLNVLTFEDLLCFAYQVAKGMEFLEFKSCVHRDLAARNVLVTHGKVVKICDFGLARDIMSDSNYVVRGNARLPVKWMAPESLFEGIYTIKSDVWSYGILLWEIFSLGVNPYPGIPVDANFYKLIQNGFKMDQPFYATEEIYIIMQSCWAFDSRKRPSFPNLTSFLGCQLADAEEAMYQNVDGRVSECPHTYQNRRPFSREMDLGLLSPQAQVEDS

Bcr/Abl fusion protein = Bcr/Abl fusion protein (Homo sapiens, UniProt P00519); assay: Inhibition of oncogenic Bcr-Abl kinase in K562 cells; type: cell-based
Chain of Bcr/Abl fusion protein (P00519 whole entry, the tested form may be a part): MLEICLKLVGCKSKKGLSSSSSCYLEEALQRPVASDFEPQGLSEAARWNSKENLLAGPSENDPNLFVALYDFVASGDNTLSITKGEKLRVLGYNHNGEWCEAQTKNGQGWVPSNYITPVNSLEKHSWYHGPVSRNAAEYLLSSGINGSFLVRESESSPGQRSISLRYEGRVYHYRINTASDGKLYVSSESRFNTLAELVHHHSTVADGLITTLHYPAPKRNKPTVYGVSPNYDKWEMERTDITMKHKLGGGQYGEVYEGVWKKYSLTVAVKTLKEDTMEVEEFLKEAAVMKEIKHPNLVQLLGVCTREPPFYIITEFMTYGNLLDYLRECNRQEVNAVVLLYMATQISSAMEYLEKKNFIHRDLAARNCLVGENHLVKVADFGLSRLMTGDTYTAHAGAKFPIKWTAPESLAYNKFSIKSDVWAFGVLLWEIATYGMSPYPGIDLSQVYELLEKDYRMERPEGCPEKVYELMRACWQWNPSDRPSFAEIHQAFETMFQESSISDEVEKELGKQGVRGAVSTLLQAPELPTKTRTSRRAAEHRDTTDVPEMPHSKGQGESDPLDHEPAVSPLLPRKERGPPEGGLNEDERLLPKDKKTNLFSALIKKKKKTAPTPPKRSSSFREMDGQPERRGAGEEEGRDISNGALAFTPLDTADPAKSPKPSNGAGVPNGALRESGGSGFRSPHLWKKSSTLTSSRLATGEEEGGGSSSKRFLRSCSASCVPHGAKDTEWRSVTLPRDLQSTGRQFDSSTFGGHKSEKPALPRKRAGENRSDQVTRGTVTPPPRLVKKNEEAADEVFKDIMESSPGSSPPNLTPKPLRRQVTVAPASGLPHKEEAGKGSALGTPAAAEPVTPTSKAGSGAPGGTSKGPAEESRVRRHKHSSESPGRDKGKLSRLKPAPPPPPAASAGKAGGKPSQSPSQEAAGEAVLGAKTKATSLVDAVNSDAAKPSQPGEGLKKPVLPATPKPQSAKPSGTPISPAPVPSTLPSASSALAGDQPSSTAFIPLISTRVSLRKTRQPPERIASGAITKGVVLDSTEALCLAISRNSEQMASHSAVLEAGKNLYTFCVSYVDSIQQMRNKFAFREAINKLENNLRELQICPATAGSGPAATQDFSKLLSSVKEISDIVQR
Chain of Bcr/Abl fusion protein (P11274 whole entry, further chain, the tested form may be a part): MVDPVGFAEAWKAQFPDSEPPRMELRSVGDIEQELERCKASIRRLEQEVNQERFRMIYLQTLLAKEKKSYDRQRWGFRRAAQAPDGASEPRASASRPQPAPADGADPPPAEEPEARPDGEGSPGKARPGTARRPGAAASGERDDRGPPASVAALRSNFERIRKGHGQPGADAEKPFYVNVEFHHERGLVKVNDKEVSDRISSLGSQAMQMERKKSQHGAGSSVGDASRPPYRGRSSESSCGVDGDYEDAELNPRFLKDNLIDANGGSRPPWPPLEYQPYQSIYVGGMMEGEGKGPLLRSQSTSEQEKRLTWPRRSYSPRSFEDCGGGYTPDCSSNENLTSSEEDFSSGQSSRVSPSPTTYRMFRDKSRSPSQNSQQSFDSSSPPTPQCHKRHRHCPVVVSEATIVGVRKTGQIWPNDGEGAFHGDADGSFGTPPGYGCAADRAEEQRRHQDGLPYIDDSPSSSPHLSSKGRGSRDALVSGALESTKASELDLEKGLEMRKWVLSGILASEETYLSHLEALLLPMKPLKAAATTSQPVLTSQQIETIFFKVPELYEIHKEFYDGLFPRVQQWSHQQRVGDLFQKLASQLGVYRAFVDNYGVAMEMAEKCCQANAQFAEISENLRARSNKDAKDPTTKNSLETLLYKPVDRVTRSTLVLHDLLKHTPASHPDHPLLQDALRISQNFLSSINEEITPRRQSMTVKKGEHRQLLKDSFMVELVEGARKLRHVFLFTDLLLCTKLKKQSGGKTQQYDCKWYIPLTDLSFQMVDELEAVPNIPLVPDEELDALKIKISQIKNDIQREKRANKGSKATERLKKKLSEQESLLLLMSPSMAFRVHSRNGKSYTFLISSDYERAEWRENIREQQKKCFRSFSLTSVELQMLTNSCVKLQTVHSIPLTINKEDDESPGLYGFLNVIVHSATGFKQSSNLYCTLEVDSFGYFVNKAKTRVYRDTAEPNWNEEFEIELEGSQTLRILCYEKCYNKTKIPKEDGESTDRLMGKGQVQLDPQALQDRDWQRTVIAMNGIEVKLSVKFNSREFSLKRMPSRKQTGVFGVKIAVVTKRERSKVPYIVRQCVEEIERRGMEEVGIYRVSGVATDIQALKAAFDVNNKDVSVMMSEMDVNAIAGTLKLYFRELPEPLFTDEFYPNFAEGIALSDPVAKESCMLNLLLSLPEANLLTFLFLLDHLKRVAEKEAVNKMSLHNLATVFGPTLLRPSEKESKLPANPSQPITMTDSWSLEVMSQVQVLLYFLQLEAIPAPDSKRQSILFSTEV
Outline: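 K562 cells, 2 × 10⁶ in 1 mL serum-free RPMI1640, inhibitor or 1% DMSO at 37 °C for 2 h; lysates immunoblotted with anti-pAbl and anti-Abl to gauge Bcr-Abl autophosphorylation.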

[4] = target: Tyrosine-protein kinase ABL1 (Homo sapiens, UniProt P00519); assay: Inhibition of recombinant Abl
Chain of Tyrosine-protein kinase ABL1 (P00519 whole entry, the tested form may be a part): as the sequence (P00519 whole entry, the tested form may be a part) above
Outline: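 0.5 µg GST-c-Abl catalytic domain preincubated 10 min on ice with inhibitor (DMSO stock) in 50 mM Tris-HCl pH 7.5, 10 mM MgCl₂, 10 µM orthovanadate, 1 mM DTT; [³²Pγ]ATP, final ATP 111 nM, 30 °C 30 min; SDS-PAGE; autophosphorylation radioactivity normalized to Coomassie-stained protein.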

[5] = target: T1, Receptor-type tyrosine-protein kinase FLT3; assay: Inhibition of human FLT3
[6] = target: Mast/stem cell growth factor receptor Kit (Homo sapiens) (UniProt P10721); assay: Inhibition of DNA synthesis in IL3 dependent FDC-P1 cells expressing KIT D814V mutant; type: functional, cell-based
Chain of Mast/stem cell growth factor receptor Kit (Homo sapiens) (P10721 whole entry): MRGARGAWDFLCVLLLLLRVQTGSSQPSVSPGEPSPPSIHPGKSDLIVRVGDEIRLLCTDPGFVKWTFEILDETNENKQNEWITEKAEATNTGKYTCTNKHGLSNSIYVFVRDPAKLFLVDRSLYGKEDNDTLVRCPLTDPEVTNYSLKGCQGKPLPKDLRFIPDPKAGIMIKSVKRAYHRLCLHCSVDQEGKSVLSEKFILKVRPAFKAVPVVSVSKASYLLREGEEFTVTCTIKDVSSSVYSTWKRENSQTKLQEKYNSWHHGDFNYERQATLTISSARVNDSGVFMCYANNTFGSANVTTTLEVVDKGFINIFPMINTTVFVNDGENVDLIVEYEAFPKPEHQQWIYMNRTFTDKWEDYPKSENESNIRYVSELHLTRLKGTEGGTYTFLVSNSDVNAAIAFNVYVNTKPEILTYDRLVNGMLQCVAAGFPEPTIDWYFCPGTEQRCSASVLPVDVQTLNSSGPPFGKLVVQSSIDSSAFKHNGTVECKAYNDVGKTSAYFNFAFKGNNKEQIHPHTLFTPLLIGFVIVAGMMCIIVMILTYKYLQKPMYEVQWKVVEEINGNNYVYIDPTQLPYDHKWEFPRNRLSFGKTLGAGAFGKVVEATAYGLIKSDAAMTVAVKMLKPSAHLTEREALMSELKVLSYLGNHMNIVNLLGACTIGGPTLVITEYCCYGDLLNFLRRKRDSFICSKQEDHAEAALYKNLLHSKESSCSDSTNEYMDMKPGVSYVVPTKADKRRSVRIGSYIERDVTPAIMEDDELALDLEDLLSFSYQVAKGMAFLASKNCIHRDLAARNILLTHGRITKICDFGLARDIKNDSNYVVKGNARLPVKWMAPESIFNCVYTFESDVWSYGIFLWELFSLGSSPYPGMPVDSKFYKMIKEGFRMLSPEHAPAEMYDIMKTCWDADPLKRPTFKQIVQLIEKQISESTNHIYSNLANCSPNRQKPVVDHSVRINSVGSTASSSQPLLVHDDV
Outline: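 Parental FDC-P1 cells or FDC-P1 lines expressing KIT variants treated 42 h with compound, with or without IL-3 or stem cell factor; DNA synthesis measured as [³H]thymidine incorporation.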

Chain of Platelet-derived growth factor receptor beta (P09619 whole entry): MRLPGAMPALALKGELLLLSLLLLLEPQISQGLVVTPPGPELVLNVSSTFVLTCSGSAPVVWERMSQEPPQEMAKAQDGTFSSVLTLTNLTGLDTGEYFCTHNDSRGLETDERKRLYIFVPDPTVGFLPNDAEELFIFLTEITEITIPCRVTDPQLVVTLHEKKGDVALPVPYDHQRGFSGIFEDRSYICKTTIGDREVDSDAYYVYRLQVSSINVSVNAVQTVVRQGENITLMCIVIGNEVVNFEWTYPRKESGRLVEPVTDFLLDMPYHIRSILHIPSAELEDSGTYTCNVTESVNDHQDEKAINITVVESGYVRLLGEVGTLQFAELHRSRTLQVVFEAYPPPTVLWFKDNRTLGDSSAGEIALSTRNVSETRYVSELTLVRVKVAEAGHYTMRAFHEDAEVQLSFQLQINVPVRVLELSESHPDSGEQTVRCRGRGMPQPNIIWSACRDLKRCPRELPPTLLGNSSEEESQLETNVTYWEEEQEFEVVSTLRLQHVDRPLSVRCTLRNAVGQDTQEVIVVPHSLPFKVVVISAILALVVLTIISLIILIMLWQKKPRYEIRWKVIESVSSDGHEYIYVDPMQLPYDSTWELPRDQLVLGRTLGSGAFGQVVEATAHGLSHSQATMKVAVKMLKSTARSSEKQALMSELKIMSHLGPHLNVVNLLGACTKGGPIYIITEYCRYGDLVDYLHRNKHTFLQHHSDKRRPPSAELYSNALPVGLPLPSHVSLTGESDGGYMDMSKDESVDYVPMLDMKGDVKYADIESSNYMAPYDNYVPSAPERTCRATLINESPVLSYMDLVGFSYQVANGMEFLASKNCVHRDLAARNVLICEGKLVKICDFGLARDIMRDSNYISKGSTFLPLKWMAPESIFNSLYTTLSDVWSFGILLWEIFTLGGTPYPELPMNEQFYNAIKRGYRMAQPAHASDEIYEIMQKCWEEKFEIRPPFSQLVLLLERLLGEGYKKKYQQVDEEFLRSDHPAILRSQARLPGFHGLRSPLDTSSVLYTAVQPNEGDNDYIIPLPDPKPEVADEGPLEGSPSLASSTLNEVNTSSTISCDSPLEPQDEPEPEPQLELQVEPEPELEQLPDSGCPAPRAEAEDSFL

SMILES | IC50 [2] [nM] | other results
COc1ccc2[nH]c(C(=O)c3cc4ccc(Cl)cc4[nH]3)cc2c1 | 200 | IC50 [1]: 55 nM
Cc1ccc2cc(C(=O)c3cc4cc(O)ccc4[nH]3)[nH]c2c1 | 580 | 
Cc1cccc2[nH]c(C(=O)c3cc4cc(F)ccc4[nH]3)cc12 | 1200 | 
COc1ccc2[nH]c(C(=O)c3cc4cc(C)ccc4[nH]3)cc2c1 | > 30000 | 
COc1ccc2cc(C(=O)c3cc4cc(O)ccc4[nH]3)[nH]c2c1 | 650 | 
COc1cccc2cc(C(=O)c3cc4cc(O)ccc4[nH]3)[nH]c12 | 2900 | 
COc1ccc2[nH]c(C(=O)c3cc4ccc(F)cc4[nH]3)cc2c1 | 840 | 
O=C(c1cc2cc(O)ccc2[nH]1)c1cc2cc(F)ccc2[nH]1 | 730 | 
COc1cccc2[nH]c(C(=O)c3cc4ccccc4[nH]3)cc12 | 1500 | 
COc1ccc2[nH]c(C(=O)c3cc4cc(F)ccc4[nH]3)cc2c1 | 400 | 
COc1ccc2[nH]c(C(=O)c3cc4c(C)cccc4[nH]3)cc2c1 | 4030 | 
COc1ccc2[nH]c(C(=O)c3cc4cccc(Cl)c4[nH]3)cc2c1 | > 30000 | IC50 [3]: > 30000 nM
COc1ccc2[nH]c(C(=O)c3cc4cc(Cl)ccc4[nH]3)cc2c1 | 2500 | 
Cc1ccc2[nH]c(C(=O)c3cc4cc(O)ccc4[nH]3)cc2c1 | 3500 | 
COc1ccc2[nH]c(C(=O)c3cc4ccc(C)cc4[nH]3)cc2c1 | 510 | 
O=C(c1cc2cc(O)ccc2[nH]1)c1cc2c(Cl)cccc2[nH]1 | 500 | 
COc1ccc2[nH]c(C(=O)c3cc4c(Cl)cccc4[nH]3)cc2c1 | > 30000 | 
COc1ccc2cc(C(=O)c3cc4cc(OCCN5CCCCC5)ccc4[nH]3)[nH]c2c1 | 1000 | 
COc1cccc2[nH]c(C(=O)c3cc4cc(O)ccc4[nH]3)cc12 | 960 | 
O=C(c1cc2cc(O)ccc2[nH]1)c1cc2cccc(F)c2[nH]1 | 4800 | IC50 [3]: > 30000 nM

SMILES | IC50 [2] [nM] | other results
O=C(c1cc2cc(O)ccc2[nH]1)c1cc2cc(O)ccc2[nH]1 | 300 | IC50 [1]: 171 nM; IC50 [3]: 40 nM; IC50 (Bcr/Abl fusion protein): 4200 nM; IC50 [4]: 1300 nM; IC50 [5]: 33 nM
Cc1cccc2[nH]c(C(=O)c3cc4cc(OCCN5CCCCC5)ccc4[nH]3)cc12 | 10000 | IC50 [1]: 1200 nM
COc1ccc2cc(C(=O)c3cc4cc(OCc5ccccc5)ccc4[nH]3)[nH]c2c1 | > 30000 | 
O=C(c1cc2cc(F)ccc2[nH]1)c1cc2cc(OCCN3CCCCC3)ccc2[nH]1 | 500 | 
O=C(c1cc2cc(F)ccc2[nH]1)c1cc2cc(OCc3ccccc3)ccc2[nH]1 | 5800 | IC50 [3]: > 30000 nM
O=C(c1cc2cc(O)ccc2[nH]1)c1cc2c(Br)cccc2[nH]1 | 6100 | 
O=C(c1cc2cc(O)ccc2[nH]1)c1cc2ccc(F)cc2[nH]1 | 590 | 
Cc1cc2ncc(-c3ccccc3)nc2cc1C [AG1295] | 5400 | IC50 [3]: 1100 nM
CCc1cccc2cc(C(=O)c3cc4cc(O)ccc4[nH]3)[nH]c12 | 4400 | 
O=C(c1cc2ccccc2[nH]1)c1cc2cc(F)ccc2[nH]1 | 760 | 
COc1ccc2[nH]c(C(=O)c3cc4c(F)cccc4[nH]3)cc2c1 | 8100 | 
COc1ccc2[nH]c(Cc3cc4cc(F)ccc4[nH]3)cc2c1 | > 30000 | IC50 [3]: > 30000 nM
O=C(c1cc2ccccc2[nH]1)c1cc2ccccc2[nH]1 | 1000 | 
COc1ccc2[nH]c(C(=O)c3cc4cc(Br)ccc4[nH]3)cc2c1 | 8500 | 
COc1ccc2cc(C(=O)c3cc4cc(OCCN(C)C)ccc4[nH]3)[nH]c2c1 | 2800 | 
Cc1cccc2[nH]c(C(=O)c3cc4cc(O)ccc4[nH]3)cc12 | 960 | IC50 [1]: 458 nM; Activity [6]: inactive
O=C(c1cc2ccccc2[nH]1)c1cc2cc(O)ccc2[nH]1 | 200 | IC50 [3]: 570 nM
O=C(c1cc2cc(O)ccc2[nH]1)c1cc2c(F)cccc2[nH]1 | 620 | 
O=C(c1cc2ccccc2[nH]1)c1cc2cc(Oc3ccccc3)ccc2[nH]1 | 10000 | 
COc1ccc2[nH]c(Cc3cc4ccccc4[nH]3)cc2c1 | > 30000 | IC50 [3]: > 30000 nM
